How the values were obtained:
Histamine H3 receptor [1] = target: T1, Histamine H3 receptor (Homo sapiens, UniProt Q9Y5N1); experiment: Displacement of [3H]N-alpha-methylhistamine from human histamine H3 receptor expressed in HEK cells by scintillation counting; assay type: cell-based, HEK293
Summary of the method: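 Membranes (P2 pellet) from rHu H3–HEK cells were incubated in 50 mM Tris–HCl, pH 7.4, with 1 nM [3H]N-α-methylhistamine (82 Ci/mmol). Compounds were tested at half-log steps over a five-log range. Nonspecific binding was defined with 10^-5 M thioperamide. Incubation ran 30 min at 30 °C, then mixtures were filtered on PEI-soaked GF/B filters, washed three times and counted. Ki was taken from nonlinear curve fits.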

[2] = target: Voltage-gated inwardly rectifying potassium channel KCNH2 (Homo sapiens, UniProt Q12809); experiment: Rubidium efflux through human ERG at 5 ug/mL pre-equilibrated for 30 mins by flame atomic absorbance spectroscopy
Sequence of Voltage-gated inwardly rectifying potassium channel KCNH2 (Q12809 whole entry): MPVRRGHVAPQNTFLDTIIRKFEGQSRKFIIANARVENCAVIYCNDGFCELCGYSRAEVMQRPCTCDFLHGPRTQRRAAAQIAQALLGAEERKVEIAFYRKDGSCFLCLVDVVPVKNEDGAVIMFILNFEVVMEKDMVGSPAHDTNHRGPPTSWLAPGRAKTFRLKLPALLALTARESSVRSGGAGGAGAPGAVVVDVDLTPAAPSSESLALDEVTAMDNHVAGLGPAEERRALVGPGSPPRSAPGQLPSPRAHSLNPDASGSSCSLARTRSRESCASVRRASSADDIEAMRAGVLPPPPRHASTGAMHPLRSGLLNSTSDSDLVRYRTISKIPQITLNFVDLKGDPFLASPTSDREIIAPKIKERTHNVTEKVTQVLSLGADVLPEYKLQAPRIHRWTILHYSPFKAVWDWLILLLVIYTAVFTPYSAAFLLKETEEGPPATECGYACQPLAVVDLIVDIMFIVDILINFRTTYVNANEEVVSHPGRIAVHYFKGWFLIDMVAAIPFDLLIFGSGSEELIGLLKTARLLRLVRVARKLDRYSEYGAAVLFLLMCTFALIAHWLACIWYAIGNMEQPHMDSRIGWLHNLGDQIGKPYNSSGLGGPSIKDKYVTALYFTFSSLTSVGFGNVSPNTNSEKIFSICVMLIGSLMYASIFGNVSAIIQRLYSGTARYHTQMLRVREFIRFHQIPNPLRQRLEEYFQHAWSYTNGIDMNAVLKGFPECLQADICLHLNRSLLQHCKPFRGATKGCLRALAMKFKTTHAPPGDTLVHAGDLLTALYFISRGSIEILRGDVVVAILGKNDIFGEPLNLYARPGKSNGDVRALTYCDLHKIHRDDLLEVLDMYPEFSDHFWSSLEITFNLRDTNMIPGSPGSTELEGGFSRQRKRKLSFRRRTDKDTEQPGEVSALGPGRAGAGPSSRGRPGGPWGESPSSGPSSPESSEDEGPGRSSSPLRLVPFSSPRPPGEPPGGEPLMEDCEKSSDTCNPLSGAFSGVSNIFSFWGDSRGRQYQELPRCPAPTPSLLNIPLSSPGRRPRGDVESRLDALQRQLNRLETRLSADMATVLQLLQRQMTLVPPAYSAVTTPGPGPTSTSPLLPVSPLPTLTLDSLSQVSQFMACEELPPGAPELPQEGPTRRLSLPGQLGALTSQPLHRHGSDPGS

Histamine H3 receptor [3] = target: Histamine H3 receptor (Mus musculus, UniProt P58406); experiment: Binding affinity to mouse histamine H3 receptor
Sequence of Histamine H3 receptor (Mus musculus, UniProt P58406) (P58406 whole entry): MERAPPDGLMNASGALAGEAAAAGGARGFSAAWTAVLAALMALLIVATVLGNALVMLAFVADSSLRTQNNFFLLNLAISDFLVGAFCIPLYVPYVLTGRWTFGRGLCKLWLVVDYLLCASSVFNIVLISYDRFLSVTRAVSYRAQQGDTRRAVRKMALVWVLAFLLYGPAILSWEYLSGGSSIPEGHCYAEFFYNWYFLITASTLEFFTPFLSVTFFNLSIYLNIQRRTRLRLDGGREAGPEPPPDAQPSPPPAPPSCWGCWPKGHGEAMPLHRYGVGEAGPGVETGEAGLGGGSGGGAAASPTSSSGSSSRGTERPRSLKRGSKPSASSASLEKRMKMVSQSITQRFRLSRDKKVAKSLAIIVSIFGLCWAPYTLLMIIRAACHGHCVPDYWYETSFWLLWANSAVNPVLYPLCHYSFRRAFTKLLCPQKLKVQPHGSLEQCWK

Histamine H3 receptor [4] = target: T1, Histamine H3 receptor; experiment: Antagonist activity at human histamine H3 receptor expressed in HEK293 cells assessed as reversal of N-alpha-methylhistamine-induced inhibition of forskolin-stimulated cAMP formation; assay type: functional, cell-based
[5] = AUC (0 to 6 hrs) in rat at 10 mg/kg, po; assay type: ADME, organism-based; design: time < 6 hr, dose 10 mg/kg, route oral; settings: plasma
Summary of the method: (§1)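 Oral dosing in rat at 10 mg/kg in methyl cellulose, n = 2, in a high-throughput PK assay. Plasma was sampled over 0–6 h time points to give AUC and Cmax.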

Cytochrome P450 3A4 = Cytochrome P450 3A4 (Homo sapiens, UniProt P08684); experiment: Inhibition of CYP3A4 in human liver microsomes up to 30 uM by microtiter plate assay; assay type: ADME, Microsome
Sequence of Cytochrome P450 3A4 (P08684 whole entry): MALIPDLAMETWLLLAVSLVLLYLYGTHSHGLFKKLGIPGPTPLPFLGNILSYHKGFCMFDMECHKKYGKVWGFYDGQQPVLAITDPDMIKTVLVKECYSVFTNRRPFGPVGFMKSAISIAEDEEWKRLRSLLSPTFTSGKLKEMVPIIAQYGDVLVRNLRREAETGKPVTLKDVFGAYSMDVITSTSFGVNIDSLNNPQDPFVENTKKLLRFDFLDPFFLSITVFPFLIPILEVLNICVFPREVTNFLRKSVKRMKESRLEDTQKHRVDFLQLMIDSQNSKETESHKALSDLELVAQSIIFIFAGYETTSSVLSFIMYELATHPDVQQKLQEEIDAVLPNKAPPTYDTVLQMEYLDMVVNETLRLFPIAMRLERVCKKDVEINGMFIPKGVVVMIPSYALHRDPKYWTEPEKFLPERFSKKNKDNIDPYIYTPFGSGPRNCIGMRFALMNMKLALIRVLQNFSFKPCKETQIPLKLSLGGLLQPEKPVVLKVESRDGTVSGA

Cytochrome P450 2D6 = Cytochrome P450 2D6 (Homo sapiens, UniProt P10635); experiment: Inhibition of CYP2D6 in human liver microsomes up to 30 uM by microtiter plate assay; assay type: ADME, Microsome
Sequence of Cytochrome P450 2D6 (P10635 whole entry): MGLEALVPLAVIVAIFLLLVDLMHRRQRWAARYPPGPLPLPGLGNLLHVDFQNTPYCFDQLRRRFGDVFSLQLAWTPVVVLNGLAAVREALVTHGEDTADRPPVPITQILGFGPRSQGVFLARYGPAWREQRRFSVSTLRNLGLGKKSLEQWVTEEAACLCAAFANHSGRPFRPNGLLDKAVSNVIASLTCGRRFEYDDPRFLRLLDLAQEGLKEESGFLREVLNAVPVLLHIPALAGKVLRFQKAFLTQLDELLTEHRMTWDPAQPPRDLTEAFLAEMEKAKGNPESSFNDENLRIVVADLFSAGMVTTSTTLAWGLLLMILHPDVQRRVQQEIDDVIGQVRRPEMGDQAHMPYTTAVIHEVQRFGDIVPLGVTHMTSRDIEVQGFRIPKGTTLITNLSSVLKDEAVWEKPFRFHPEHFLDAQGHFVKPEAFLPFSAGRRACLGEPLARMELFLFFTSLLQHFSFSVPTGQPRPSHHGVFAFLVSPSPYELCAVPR

[6] = Cmax (0 to 6 hrs) in rat at 10 mg/kg, po; assay type: ADME, organism-based; design: dose 10 mg/kg, route oral; settings: in vivo; summary of the method: as §1

T1 sequence (Q9Y5N1 whole entry): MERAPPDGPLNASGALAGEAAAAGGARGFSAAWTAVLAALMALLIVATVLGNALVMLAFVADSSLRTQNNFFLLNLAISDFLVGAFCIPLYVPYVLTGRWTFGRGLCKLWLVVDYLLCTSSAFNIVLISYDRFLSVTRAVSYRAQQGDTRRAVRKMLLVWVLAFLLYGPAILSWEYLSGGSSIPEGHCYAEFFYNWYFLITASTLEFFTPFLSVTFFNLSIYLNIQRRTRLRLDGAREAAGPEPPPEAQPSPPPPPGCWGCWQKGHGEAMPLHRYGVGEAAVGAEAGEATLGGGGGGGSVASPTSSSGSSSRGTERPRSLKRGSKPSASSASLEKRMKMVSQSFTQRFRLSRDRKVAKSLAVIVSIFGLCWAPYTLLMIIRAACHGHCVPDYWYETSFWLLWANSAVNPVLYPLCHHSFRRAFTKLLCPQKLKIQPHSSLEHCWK

SMILES | Ki (Histamine H3 receptor [1]) | further results
Fc1ccc2c(c1)nc(-c1ccccn1)n2-c1ccc(OCCCN2CCC(Cc3ccccc3)CC2)cc1 | 2 nM | 
COC(=O)C1CCN(CCCOc2ccc(-n3c(-c4ccccn4)nc4cc(F)ccc43)cc2)CC1 | 16 nM | Rb efflux [2]: 49%
Fc1ccc2c(c1)nc(-c1ccccn1)n2-c1ccc(OCCCN2CCc3ccccc3C2)cc1 | 107 nM | Rb efflux [2]: 94%
Fc1ccc2c(c1)nc(-c1ccccn1)n2-c1ccc(OCCCN2CCCCCC2)cc1 | 5.3 nM | 
Fc1ccc2c(c1)nc(-c1ccccn1)n2-c1ccc(OCCCN2CCCCC2)cc1 | 1.2 nM | Ki (Histamine H3 receptor [3]): 1.8 nM; Ki (Histamine H3 receptor [4]): 0.1 nM; AUC(0-t) at 6 h [5]: 2030 ng·h/mL; Activity (Cytochrome P450 3A4): Not Active; Activity (Cytochrome P450 2D6): Not Active; Cmax [6]: 393 ng/mL; Rb efflux [2]: 70%
Fc1ccc2c(c1)[nH]c(=S)n2-c1ccc(OCCCN2CCCCC2)cc1 | 8 nM | 
O=c1[nH]c2cc(F)ccc2n1-c1ccc(OCCCN2CCCCC2)cc1 | 8.7 nM | 
CN1CCCN(CCCOc2ccc(-n3c(-c4ccccn4)nc4cc(F)ccc43)cc2)CC1 | 3.6 nM | 
CCSc1nc2cc(F)ccc2n1-c1ccc(OCCCN2CCCCC2)cc1 | 2.6 nM | 
CCOc1nc2cc(F)ccc2n1-c1ccc(OCCCN2CCCCC2)cc1 | 15 nM | 
Fc1ccc2c(c1)nc(-c1ccccn1)n2-c1ccc(OCCCN2Cc3cccc4cccc(c34)C2)cc1 | 713 nM | 
NC(=O)C1CCCN(CCCOc2ccc(-n3c(-c4ccccn4)nc4cc(F)ccc43)cc2)C1 (stereo not drawn) | 11 nM | 

Second part, led by results:

Ki (Histamine H3 receptor [1]) | SMILES | further results
5.1 nM | C[C@@H]1CC[C@@H](C)N1CCCOc1ccc(-n2c(-c3ccccn3)nc3cc(F)ccc32)cc1 | 
13 nM | CN1CCN(CCCOc2ccc(-n3c(-c4ccccn4)nc4cc(F)ccc43)cc2)CC1 | 
11 nM | CC1CC(C)CN(CCCOc2ccc(-n3c(-c4ccccn4)nc4cc(F)ccc43)cc2)C1 (stereo not drawn) | 
1.8 nM | OC1CCN(CCCOc2ccc(-n3c(-c4ccccn4)nc4cc(F)ccc43)cc2)CC1 | Rb efflux [2]: 16%
20 nM | NC(=O)C1CCN(CCCOc2ccc(-n3c(-c4ccccn4)nc4cc(F)ccc43)cc2)CC1 | 
101 nM | CNCCCOc1ccc(-n2c(-c3ccccn3)nc3cc(F)ccc32)cc1 | 
20 nM | Fc1ccc2c(c1)nc(-c1ccccn1)n2-c1ccc(OCCCN2CCSC2)cc1 | Rb efflux [2]: 42%
1.2 nM | Fc1ccc2c(c1)nc(-c1ccccn1)n2-c1ccc(OCCCN2CCCC2)cc1 | 
3.4 nM | Fc1ccc2c(c1)nc(-c1ccccn1)n2-c1ccc(OCCCN2CCOCC2)cc1 | Rb efflux [2]: 62%

Reference: ChEMBL document CHEMBL1141692, “Benzimidazole-substituted (3-phenoxypropyl)amines as histamine H3 receptor ligands” (Bioorg Med Chem Lett, 2008)
